Reference: ChEMBL document CHEMBL3992538, “Hybrids of thienopyrimidinones and thiouracils as anti-tubercular agents: SAR and docking studies” (Eur J Med Chem, 2017)
Values after ≈ are worked out from the molar mass of the structure shown.

How the values were obtained:
[1] = Cytotoxicity against human PANC1 cells assessed as growth inhibition by MTT assay; assay type: cell-based; settings: PANC-1 cells
Summary of the method: (§1)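 MTT assay in duplicate on THP-1 leukaemia, A549 lung adenocarcinoma, PANC-1 pancreatic adenocarcinoma and HeLa cervical carcinoma cells, all obtained from ECCC.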

[2] = Selectivity index, ratio of GI50 for human A549 cells to MIC for dormant stage of Mycobacterium tuberculosis H37Ra ATCC 25177; assay type: toxicity; settings: read-out: Selectivity Index
Summary of the method: (§2)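 Selectivity index is the cytotoxic GI50 against the named human cell line divided by the antimycobacterial value. Activity counted as specific when SI >10.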

[3] = Cytotoxicity against human THP1 cells assessed as growth inhibition by MTT assay; assay type: cell-based; settings: THP-1 cells; summary of the method: as §1
[4] = tested on: Mycobacterium tuberculosis; experiment: Antitubercular activity against dormant stage of Mycobacterium tuberculosis H37Ra ATCC 25177 infected in human THP1 cells after 12 days by nitrate reductase assay; assay type: functional; settings: H37Ra ATCC 25177, 288 h
Summary of the method: (§3)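 Ex vivo test of H37Ra in THP-1 cells by nitrate reductase assay, absorbance read at 540 nm. Active stage incubated 8 days and dormant stage 12 days. H37Ra (ATCC 25177) grown in M. pheli medium to OD 1.0 and subcultured once from -70°C stock.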

[5] = Selectivity index, ratio of GI50 for human PANC1 cells to MIC for active stage of Mycobacterium tuberculosis H37Ra ATCC 25177; assay type: toxicity; settings: PANC-1 cells, read-out: Selectivity Index; summary of the method: as §2
[6] = Selectivity index, ratio of GI50 for human A549 cells to MIC for active stage of Mycobacterium tuberculosis H37Ra ATCC 25177; assay type: toxicity; settings: read-out: Selectivity Index; summary of the method: as §2
[7] = Selectivity index, ratio of GI50 for human PANC1 cells to MIC for active stage of Mycobacterium tuberculosis H37Ra ATCC 25177 infected in human THP1 cells; assay type: toxicity, cell-based; settings: PANC-1 cells, read-out: Selectivity Index; summary of the method: as §2
[8] = Selectivity index, ratio of GI50 for human PANC1 cells to MIC for dormant stage of Mycobacterium tuberculosis H37Ra ATCC 25177 infected in human THP1 cells; assay type: toxicity, cell-based; settings: PANC-1 cells, read-out: Selectivity Index; summary of the method: as §2
[9] = Selectivity index, ratio of GI50 for human HeLa cells to MIC for dormant stage of Mycobacterium tuberculosis H37Ra ATCC 25177; assay type: toxicity, cell-based; settings: read-out: Selectivity Index; summary of the method: as §2
[10] = tested on: Mycobacterium tuberculosis; experiment: Antitubercular activity against dormant stage of Mycobacterium tuberculosis H37Ra ATCC 25177 after 12 days by XTT reduction menadione assay; assay type: functional; settings: H37Ra ATCC 25177, 288 h
Summary of the method: (§4)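 M. tuberculosis H37Ra (ATCC 25177), grown to log phase (OD 1.0) in M. pheli medium from -70°C stock, subcultured once before inoculation. Incubation 8 days (active) or 12 days (dormant). XRMA read-out as absorbance at 470 nm.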

[11] = Selectivity index, ratio of GI50 for human PANC1 cells to MIC for dormant stage of Mycobacterium tuberculosis H37Ra ATCC 25177; assay type: toxicity; settings: PANC-1 cells, read-out: Selectivity Index; summary of the method: as §2
[12] = Selectivity index, ratio of GI50 for human HeLa cells to MIC for active stage of Mycobacterium tuberculosis H37Ra ATCC 25177 infected in human THP1 cells; assay type: toxicity, cell-based; settings: read-out: Selectivity Index; summary of the method: as §2
[13] = tested on: Mycobacterium tuberculosis; experiment: Antitubercular activity against active stage of Mycobacterium tuberculosis H37Ra ATCC 25177 after 8 days by XTT reduction menadione assay; assay type: functional; settings: H37Ra ATCC 25177, 192 h; summary of the method: as §4
[14] = Cytotoxicity against human HeLa cells assessed as growth inhibition by MTT assay; assay type: cell-based; summary of the method: as §1
[15] = tested on: Mycobacterium tuberculosis; experiment: Antitubercular activity against active stage of Mycobacterium tuberculosis H37Ra ATCC 25177 infected in human THP1 cells after 8 days by nitrate reductase assay; assay type: functional; settings: H37Ra ATCC 25177, 192 h; summary of the method: as §3
[16] = Selectivity index, ratio of GI50 for human HeLa cells to MIC for dormant stage of Mycobacterium tuberculosis H37Ra ATCC 25177 infected in human THP1 cells; assay type: toxicity, cell-based; settings: read-out: Selectivity Index; summary of the method: as §2
[17] = Selectivity index, ratio of GI50 for human HeLa cells to MIC for active stage of Mycobacterium tuberculosis H37Ra ATCC 25177; assay type: toxicity, cell-based; settings: read-out: Selectivity Index; summary of the method: as §2
[18] = Cytotoxicity against human A549 cells assessed as growth inhibition by MTT assay; assay type: cell-based; summary of the method: as §1
[19] = Selectivity index, ratio of GI50 for human A549 cells to MIC for dormant stage of Mycobacterium tuberculosis H37Ra ATCC 25177 infected in human THP1 cells; assay type: toxicity, cell-based; settings: read-out: Selectivity Index; summary of the method: as §2
[20] = Selectivity index, ratio of GI50 for human A549 cells to MIC for active stage of Mycobacterium tuberculosis H37Ra ATCC 25177 infected in human THP1 cells; assay type: toxicity, cell-based; settings: read-out: Selectivity Index; summary of the method: as §2

| Compound | GI50 [1] | selectivity ratio [2] | GI50 [3] | MIC [4] | selectivity ratio [5] | selectivity ratio [6] | selectivity ratio [7] | selectivity ratio [8] | selectivity ratio [9] | MIC [10] | selectivity ratio [11] | selectivity ratio [12] | MIC [13] | GI50 [14] | MIC [15] | selectivity ratio [16] | selectivity ratio [17] | GI50 [18] | selectivity ratio [19] | selectivity ratio [20] |
| --- | --- | --- | --- | --- | --- | --- | --- | --- | --- | --- | --- | --- | --- | --- | --- | --- | --- | --- | --- | --- |
| CC(=O)O[C@H]1C(=O)[C@@]2(C)[C@H]([C@H](OC(=O)c3ccccc3)[C@]3(O)C[C@H](OC(=O)[C@H](O)[C@@H](NC(=O)c4ccccc4)c4ccccc4)C(C)=C1C3(C)C)[C@]1(OC(C)=O)CO[C@@H]1C[C@@H]2O [PACLITAXEL] | 0.128 µg/mL (≈ 0.15 µM) | – | – | – | – | – | – | – | – | – | – | – | – | – | – | – | – | – | – | – |
| CCCCCCCCn1c(SCCCn2cnc3sc4c(c3c2=O)CCCC4)nc(-c2cc(OC)c(OC)c(OC)c2)c(C#N)c1=O | > 100 µg/mL | > 3 | > 100 µg/mL | > 30 µg/mL | > 3 | > 3 | > 3 | > 3 | > 3 | > 30 µg/mL | > 3 | > 3 | > 30 µg/mL | > 100 µg/mL | > 30 µg/mL | > 3 | > 3 | > 100 µg/mL | > 3 | > 3 |
| CCCCCCCc1cc2c(=O)n(CCCSc3nc(-c4cc(OC)c(OC)c(OC)c4)c(C#N)c(=O)[nH]3)cnc2s1 | > 100 µg/mL | 12 | 68.2 µg/mL (≈ 112 µM) | 6.91 µg/mL (≈ 11.3 µM) | 3 | 3 | 3 | > 14 | 10 | 7.6 µg/mL (≈ 12.5 µM) | > 13 | 3 | > 30 µg/mL | 76.1 µg/mL (≈ 125 µM) | > 30 µg/mL | 11 | 3 | 90.5 µg/mL (≈ 148 µM) | 13 | < 3 |
| CCCc1cc2c(=O)n(CCCSc3nc(-c4cc(OC)c(OC)c(OC)c4)c(C#N)c(=O)[nH]3)cnc2s1 | > 100 µg/mL | > 5 | > 100 µg/mL | 11.9 µg/mL (≈ 21.5 µM) | > 3 | > 3 | > 3 | > 8 | 3 | 19.1 µg/mL (≈ 34.5 µM) | > 5 | 2 | > 30 µg/mL | 52.5 µg/mL (≈ 94.8 µM) | > 30 µg/mL | 4 | 2 | > 100 µg/mL | > 8 | > 3 |
| CCCCCCc1cc2c(=O)n(CCCSc3nc(-c4cc(OC)c(OC)c(OC)c4)c(C#N)c(=O)[nH]3)cnc2s1 | 28.1 µg/mL (≈ 47.2 µM) | 10 | 54.3 µg/mL (≈ 91.1 µM) | 7.1 µg/mL (≈ 11.9 µM) | 1 | 3 | 1 | 4 | 8 | 8.7 µg/mL (≈ 14.6 µM) | 3 | 2 | > 30 µg/mL | 67 µg/mL (≈ 112 µM) | > 30 µg/mL | 9 | 2 | 90.2 µg/mL (≈ 151 µM) | 13 | < 3 |
| COc1cc(-c2nc(SCCCn3cnc4sc5c(c4c3=O)CCCC5)n(S(=O)(=O)c3ccc(C)cc3)c(=O)c2C#N)cc(OC)c1OC | > 100 µg/mL | > 3 | > 100 µg/mL | > 30 µg/mL | > 3 | > 3 | > 3 | > 3 | 2 | > 30 µg/mL | > 3 | 2 | > 30 µg/mL | 64.2 µg/mL (≈ 89.2 µM) | > 30 µg/mL | < 2 | 2 | > 100 µg/mL | > 3 | > 3 |
| C#CCn1c(SCCCn2cnc3sc4c(c3c2=O)CCCC4)nc(-c2cc(OC)c(OC)c(OC)c2)c(C#N)c1=O | > 100 µg/mL | > 3 | > 100 µg/mL | > 30 µg/mL | > 3 | > 3 | > 3 | > 3 | 2 | > 30 µg/mL | > 3 | 2 | > 30 µg/mL | 66.3 µg/mL (≈ 110 µM) | > 30 µg/mL | – | 2 | > 100 µg/mL | > 3 | > 3 |
| CO[C@H]1/C=C/O[C@@]2(C)Oc3c(C)c(O)c4c(O)c(c(/C=N/N5CCN(C)CC5)c(O)c4c3C2=O)NC(=O)/C(C)=C\C=C\[C@H](C)[C@H](O)[C@@H](C)[C@@H](O)[C@@H](C)[C@H](OC(C)=O)[C@@H]1C [RIFAMPIN] | – | 208 | 0.14 µg/mL (≈ 0.17 µM) | 0.75 µg/mL (≈ 0.911 µM) | 244 | 244 | 196 | – | 208 | 0.48 µg/mL (≈ 0.583 µM) | 208 | 196 | 0.41 µg/mL (≈ 0.498 µM) | – | 0.51 µg/mL (≈ 0.62 µM) | – | 244 | – | – | 196 |
| COc1cc(-c2nc(SCCCn3cnc4sc5c(c4c3=O)CCCC5)n(CCCn3cnc4sc5c(c4c3=O)CCCC5)c(=O)c2C#N)cc(OC)c1OC | > 100 µg/mL | < 3 | 81.4 µg/mL (≈ 100 µM) | > 30 µg/mL | > 3 | 3 | > 3 | > 3 | 3 | > 30 µg/mL | > 3 | 3 | > 30 µg/mL | 89.6 µg/mL (≈ 110 µM) | > 30 µg/mL | < 3 | 3 | 83.1 µg/mL (≈ 102 µM) | 3 | < 3 |
| COc1cc(-c2nc(SCCCn3cnc4sc5c(c4c3=O)CCCC5)n(CCC(F)(F)C(F)(F)C(F)(F)C(F)(F)C(F)(F)C(F)(F)F)c(=O)c2C#N)cc(OC)c1OC | > 100 µg/mL | > 8 | > 100 µg/mL | 8.8 µg/mL (≈ 9.65 µM) | > 3 | > 3 | > 3 | > 11 | > 8 | 11.7 µg/mL (≈ 12.8 µM) | > 8 | > 3 | > 30 µg/mL | > 100 µg/mL | > 30 µg/mL | > 11 | > 3 | > 100 µg/mL | > 11 | > 3 |
| COc1cc(-c2[nH]c(=S)[nH]c(=O)c2C#N)cc(OC)c1OC | > 100 µg/mL | > 6 | > 100 µg/mL | 11.3 µg/mL (≈ 35.4 µM) | > 3 | > 3 | > 3 | > 9 | 4 | 17.3 µg/mL (≈ 54.2 µM) | > 6 | 2 | > 30 µg/mL | 63.7 µg/mL (≈ 199 µM) | > 30 µg/mL | 6 | 2 | > 100 µg/mL | > 9 | > 3 |
